Measurements as given in ChEMBL document CHEMBL1240413, “Synthesis and evaluation of vinyl sulfones as caspase-3 inhibitors. A structure-activity study” (Eur J Med Chem, 2010).

target: T1, Caspase-7 (Homo sapiens, UniProt P55210); assay: Inhibition of human recombinant caspase 7 assessed as fluorescent 7-amido-4-methylcoumarin release
T1 sequence (P55210 whole entry): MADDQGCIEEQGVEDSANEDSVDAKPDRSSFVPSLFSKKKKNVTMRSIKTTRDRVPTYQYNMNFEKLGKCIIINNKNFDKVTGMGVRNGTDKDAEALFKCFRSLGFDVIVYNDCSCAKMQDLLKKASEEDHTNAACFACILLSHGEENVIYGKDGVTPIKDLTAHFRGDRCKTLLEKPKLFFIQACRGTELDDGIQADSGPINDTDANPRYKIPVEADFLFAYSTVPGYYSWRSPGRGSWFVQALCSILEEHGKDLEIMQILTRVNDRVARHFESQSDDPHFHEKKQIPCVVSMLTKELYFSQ
Method in brief: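 Recombinant human caspase-7, 1 U per well final, was mixed with inhibitor at various concentrations in 20 mM HEPES, 2 mM EDTA, 0.1% CHAPS, 5 mM DTT, pH 7.4. The reaction was started by adding Ac-DEVD-AMC substrate, with a stock of 2 mM in DMSO. AMC release was followed continuously at 37 °C (ex 360, em 460 nm), and IC50 was determined.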

Compound	IC50
O=C(O)C[C@@H](/C=C/S(=O)(=O)c1ccccc1)NC(=O)OCC1c2ccccc2-c2ccccc21	> 200 µM
CC[C@H](C)[C@H](NC(=O)OCc1ccccc1)C(=O)N[C@H](/C=C/S(C)(=O)=O)CC(=O)O	> 200 µM
CC(C)[C@H](NC(=O)OCC1c2ccccc2-c2ccccc21)C(=O)N[C@H](/C=C/S(C)(=O)=O)CC(=O)O	> 200 µM
CC(C)[C@H](NC(=O)OCc1ccccc1)C(=O)N[C@H](/C=C/S(C)(=O)=O)CC(=O)O	> 200 µM
CC(=O)N[C@@H](CC(=O)O)C(=O)N[C@@H](CCC(=O)O)C(=O)N[C@H](C(=O)N[C@H](C=O)CC(=O)O)C(C)C	0.0591 µM
CS(=O)(=O)/C=C/[C@H](CC(=O)O)NC(=O)OCC1c2ccccc2-c2ccccc21	> 200 µM
CC(C)[C@H](NC(=O)OCC1c2ccccc2-c2ccccc21)C(=O)N[C@H](/C=C/S(=O)(=O)c1ccccc1)CC(=O)O	> 200 µM
CC[C@H](C)[C@H](NC(=O)OCc1ccccc1)C(=O)N[C@H](/C=C/S(=O)(=O)c1ccccc1)CC(=O)O	> 200 µM

target: T2, Caspase-3 (Homo sapiens, UniProt P42574); assay: Inhibition of human recombinant caspase 3 assessed as fluorescent 7-amido-4-methylcoumarin release
T2 sequence (P42574 whole entry): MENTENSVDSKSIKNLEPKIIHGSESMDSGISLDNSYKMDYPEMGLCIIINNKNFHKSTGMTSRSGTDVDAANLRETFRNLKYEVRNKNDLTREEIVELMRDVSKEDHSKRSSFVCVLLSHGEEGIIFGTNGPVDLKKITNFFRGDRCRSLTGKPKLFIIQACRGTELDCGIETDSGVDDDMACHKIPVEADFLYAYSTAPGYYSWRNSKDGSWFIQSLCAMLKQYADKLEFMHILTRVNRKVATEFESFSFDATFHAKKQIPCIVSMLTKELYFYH

Compound	IC50
O=C(O)C[C@@H](/C=C/S(=O)(=O)c1ccccc1)NC(=O)OCc1ccccc1	453 µM
CC(C)[C@H](NC(=O)OCc1ccccc1)C(=O)N[C@H](/C=C/S(=O)(=O)c1ccccc1)CC(=O)O	388 µM
CC(C)[C@H](NC(=O)OCc1ccccc1)C(=O)N[C@H](/C=C/S(C)(=O)=O)CC(=O)O	133 µM
C[C@H](NC(=O)OCc1ccccc1)C(=O)N[C@H](/C=C/S(=O)(=O)c1ccccc1)CC(=O)O	343 µM
CS(=O)(=O)/C=C/[C@H](CC(=O)O)NC(=O)OCc1ccccc1	435 µM
C[C@H](NC(=O)OCc1ccccc1)C(=O)N[C@H](/C=C/S(C)(=O)=O)CC(=O)O	656 µM
